Columns and labels:
Bone [1] = assay: Biodistribution in BALB/c mouse bone at 7.4 MBq, iv after 10 mins by gamma counting; type: ADME, organism-based, Bone element; settings: in vivo
Procedure, shortened: (§1)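 Tracer given intravenously to BALB/c mice; animals sampled at 10, 30, 60 and 120 min after injection. Organ radioactivity expressed as percentage of injected dose per gram of tissue (% ID/g), n = 12.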

Pancreas [2] = assay: Biodistribution in BALB/c mouse pancreas at 7.4 MBq, iv after 120 mins by gamma counting; type: ADME, organism-based; settings: in vivo, 2 h; procedure, shortened: as §1
Liver [3] = assay: Biodistribution in BALB/c mouse liver at 7.4 MBq, iv after 10 mins by gamma counting; type: ADME, organism-based; settings: in vivo; procedure, shortened: as §1
Kidney [4] = assay: Biodistribution in BALB/c mouse kidney at 7.4 MBq, iv after 30 mins by gamma counting; type: ADME, organism-based; settings: in vivo, 0.5 h; procedure, shortened: as §1
Intestine = assay: Biodistribution in BALB/c mouse intestine at 7.4 MBq, iv after 60 mins by gamma counting; type: ADME, organism-based; settings: in vivo, 1 h; procedure, shortened: as §1
Blood [5] = assay: Biodistribution in BALB/c mouse blood at 7.4 MBq, iv after 60 mins by gamma counting; type: ADME, organism-based; settings: in vivo, 1 h; procedure, shortened: as §1
Liver [6] = assay: Biodistribution in BALB/c mouse liver at 7.4 MBq, iv after 30 mins by gamma counting; type: ADME, organism-based; settings: in vivo, 0.5 h; procedure, shortened: as §1
Nucleic Acid [7] = assay: Ratio of drug level in BALB/c mouse heart to liver at 7.4 MBq, iv after 30 mins by gamma counter; type: ADME, organism-based; settings: in vivo, 0.5 h
Procedure, shortened: (§2)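 Normal BALB/c mice were given the 18F tracer by i.v. injection. Tissues were sampled at 10, 30, 60 and 120 min. Activity is expressed as % injected dose per gram of tissue (n = 12), and organ ratios were taken from these values.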

Heart [8] = assay: Biodistribution in BALB/c mouse heart at 7.4 MBq, iv after 60 mins by gamma counting; type: ADME, organism-based; settings: in vivo, 1 h; procedure, shortened: as §1
Lung [9] = assay: Biodistribution in BALB/c mouse lung at 7.4 MBq, iv after 60 mins by gamma counting; type: ADME, organism-based; settings: in vivo, 1 h; procedure, shortened: as §1
Heart [10] = assay: Biodistribution in BALB/c mouse heart at 7.4 MBq, iv after 120 mins by gamma counting; type: ADME, organism-based; settings: in vivo, 2 h; procedure, shortened: as §1
Pancreas [11] = assay: Biodistribution in BALB/c mouse pancreas at 7.4 MBq, iv after 10 mins by gamma counting; type: ADME, organism-based; settings: in vivo; procedure, shortened: as §1
Nucleic Acid [12] = assay: Ratio of drug level in BALB/c mouse heart to blood at 7.4 MBq, iv after 10 mins by gamma counter; type: ADME, organism-based; settings: other tissue; procedure, shortened: as §2
Lung [13] = assay: Biodistribution in BALB/c mouse lung at 7.4 MBq, iv after 120 mins by gamma counting; type: ADME, organism-based; settings: in vivo, 2 h; procedure, shortened: as §1
Blood [14] = assay: Biodistribution in BALB/c mouse blood at 7.4 MBq, iv after 30 mins by gamma counting; type: ADME, organism-based; settings: in vivo, 0.5 h; procedure, shortened: as §1
Nucleic Acid [15] = assay: Ratio of drug level in BALB/c mouse heart to blood at 7.4 MBq, iv after 120 mins by gamma counter; type: ADME, organism-based; settings: other tissue, 2 h; procedure, shortened: as §2
Spleen = assay: Biodistribution in BALB/c mouse spleen at 7.4 MBq, iv after 120 mins by gamma counting; type: ADME, organism-based; settings: in vivo, 2 h; procedure, shortened: as §1
Pancreas [16] = assay: Biodistribution in BALB/c mouse pancreas at 7.4 MBq, iv after 30 mins by gamma counting; type: ADME, organism-based; settings: in vivo, 0.5 h; procedure, shortened: as §1
Stomach = assay: Biodistribution in BALB/c mouse stomach at 7.4 MBq, iv after 120 mins by gamma counting; type: ADME, organism-based; settings: in vivo, 2 h; procedure, shortened: as §1
Bone [17] = assay: Biodistribution in BALB/c mouse bone at 7.4 MBq, iv after 120 mins by gamma counting; type: ADME, organism-based, Bone element; settings: in vivo, 2 h; procedure, shortened: as §1
Lung [18] = assay: Biodistribution in BALB/c mouse lung at 7.4 MBq, iv after 30 mins by gamma counting; type: ADME, organism-based; settings: in vivo, 0.5 h; procedure, shortened: as §1
Bone [19] = assay: Biodistribution in BALB/c mouse bone at 7.4 MBq, iv after 60 mins by gamma counting; type: ADME, organism-based, Bone element; settings: in vivo, 1 h; procedure, shortened: as §1
Kidney [20] = assay: Biodistribution in BALB/c mouse kidney at 7.4 MBq, iv after 10 mins by gamma counting; type: ADME, organism-based; settings: in vivo; procedure, shortened: as §1
Liver [21] = assay: Biodistribution in BALB/c mouse liver at 7.4 MBq, iv after 60 mins by gamma counting; type: ADME, organism-based; settings: in vivo, 1 h; procedure, shortened: as §1
Muscle tissue [22] = assay: Biodistribution in BALB/c mouse normal muscle at 7.4 MBq, iv after 120 mins by gamma counting; type: ADME, organism-based; settings: in vivo, 2 h; procedure, shortened: as §1
Muscle tissue [23] = assay: Biodistribution in BALB/c mouse normal muscle at 7.4 MBq, iv after 60 mins by gamma counting; type: ADME, organism-based; settings: in vivo, 1 h; procedure, shortened: as §1
Nucleic Acid [24] = assay: Ratio of drug level in BALB/c mouse heart to liver at 7.4 MBq, iv after 120 mins by gamma counter; type: ADME, organism-based; settings: in vivo, 2 h; procedure, shortened: as §2
Lung [25] = assay: Biodistribution in BALB/c mouse lung at 7.4 MBq, iv after 10 mins by gamma counting; type: ADME, organism-based; settings: in vivo; procedure, shortened: as §1
Nucleic Acid [26] = assay: Ratio of drug level in BALB/c mouse heart to liver at 7.4 MBq, iv after 60 mins by gamma counter; type: ADME, organism-based; settings: in vivo, 1 h; procedure, shortened: as §2
Bone [27] = assay: Biodistribution in BALB/c mouse bone at 7.4 MBq, iv after 30 mins by gamma counting; type: ADME, organism-based, Bone element; settings: in vivo, 0.5 h; procedure, shortened: as §1
H9c2 = assay: Cellular uptake in rat H9c2 cells after 0.5 to 2 hrs by gamma counting in presence of CCCP; type: ADME, cell-based
Procedure, shortened: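 H9c2 cells incubated with radiotracer at 37 °C for 0.5, 1 or 2 h in the presence of 0.5 µM protonophore CCCP, which abolishes mitochondrial membrane potential. Uptake expressed as percentage of applied radioactivity; means ± SD of three measurements.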

Heart [28] = assay: Biodistribution in BALB/c mouse heart at 7.4 MBq, iv after 10 mins by gamma counting; type: ADME, organism-based; settings: in vivo; procedure, shortened: as §1

## [18F]CCOCC[P+](c1ccccc1)(c1ccccc1)c1ccccc1
Bone [1]
  Drug uptake: 3.37 % ID/g
Pancreas [2]
  Drug uptake: 5.44 % ID/g
Liver [3]
  Drug uptake: 3.57 % ID/g
Kidney [4]
  Drug uptake: 23.67 % ID/g
Intestine
  Drug uptake: 4.67 % ID/g
Blood [5]
  Drug uptake: 0.23 % ID/g
Liver [6]
  Drug uptake: 2.42 % ID/g
Nucleic Acid [7]
  Ratio: 8.05
Heart [8]
  Drug uptake: 19.96 % ID/g
Lung [9]
  Drug uptake: 4.01 % ID/g
Heart [10]
  Drug uptake: 24.27 % ID/g
Pancreas [11]
  Drug uptake: 8.8 % ID/g
Nucleic Acid [12]
  Ratio: > 55
Lung [13]
  Drug uptake: 5.55 % ID/g
Blood [14]
  Drug uptake: 0.22 % ID/g
Nucleic Acid [15]
  Ratio: > 102
Spleen
  Drug uptake: 1.23 % ID/g
Pancreas [16]
  Drug uptake: 5.96 % ID/g
Stomach
  Drug uptake: 2.49 % ID/g
Bone [17]
  Drug uptake: 2.28 % ID/g
Lung [18]
  Drug uptake: 5.18 % ID/g
Bone [19]
  Drug uptake: 2.44 % ID/g
Kidney [20]
  Drug uptake: 36.05 % ID/g
Liver [21]
  Drug uptake: 2.03 % ID/g
Muscle tissue [22]
  Drug uptake: 3.2 % ID/g
Muscle tissue [23]
  Drug uptake: 4.42 % ID/g
Nucleic Acid [24]
  Ratio: 19.16
Lung [25]
  Drug uptake: 7.69 % ID/g
Nucleic Acid [26]
  Ratio: 9.87
Bone [27]
  Drug uptake: 2.35 % ID/g
H9c2
  Drug uptake: Not Active
Heart [28]
  Drug uptake: 35.23 % ID/g

Reference: ChEMBL document CHEMBL1949496, “Synthesis of [¹⁸F]-labeled (2-(2-fluoroethoxy)ethyl)triphenylphosphonium cation as a potential agent for myocardial imaging using positron emission tomography” (Bioorg Med Chem Lett, 2012)
